pEC50, pIC50: −log10 of the molar value.

These results are taken from ChEMBL document CHEMBL1132458, “Potent and selective inhibition of varicella-zoster virus (VZV) by nucleoside analogues with an unusual bicyclic base” (J Med Chem, 1999).

In assay [1] the test system is HEL. The experiment in a line: Compound was evaluated for the cytotoxicity against HEL cells. Format: functional. To be noted: Homo sapiens.
Assay [2] relates to Human alphaherpesvirus 3. The experiment in a line: Compound was evaluated for the inhibition of VZV (TK-) thymidine kinases Strain YS-R. Format: functional, organism-based.
Assay [3] relates to Human alphaherpesvirus 3. The experiment in a line: Compound was evaluated for the inhibition of VZV (TK-) thymidine kinases Strain 07. Format: functional, organism-based.
For assay [4], the system named is Human alphaherpesvirus 3. Nature of the assay: Compound was evaluated for the inhibition of VZV strains of OKA. The format is functional, organism-based.
The subject of assay [5] is Human alphaherpesvirus 3. Nature of the assay: Compound was evaluated for the inhibition of VZV strains of YS. Format: functional, organism-based.
For assay [6], the system named is HEL. The experiment in a line: Compound was evaluated for the cytotoxicity against HEL cells. To be noted: Homo sapiens.
For assay [7], the system named is Human alphaherpesvirus 3. The experiment in a line: Compound was evaluated for the inhibition of VZV (TK-) thymidine kinase-deficient strain YS-R. Format: functional, organism-based. The method, boiled down: (§1)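 Confluent human embryonic lung (HEL) fibroblasts were infected with 20 PFU per well of virus for 1–2 h, and then residual virus was removed. Cells were then kept in MEM with 2% inactivated FCS, 1% L-glutamine and 0.3% sodium bicarbonate, plus serial compound concentrations. Plaques were scored after 5 days. EC50 is the concentration cutting plaque formation by 50% versus untreated control.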

Assay [8] deals with Human alphaherpesvirus 3. The experiment in a line: Compound was evaluated for the inhibition of VZV (TK-) thymidine kinase-deficient strain 07. Format: functional, organism-based. The method, boiled down:
as §1

For `CCCCCCCCCCc1cc2cn([C@H]3C[C@H](O)[C@@H](CO)O3)c(=O)nc2o1`, the MCC in the assay with HEL [1] is greater than 50 µM. Besides, the pEC50 (as a rule, the EC50 on a negative log10 scale, so that one unit is a factor of ten) is less than 4.30 with Human alphaherpesvirus 3 [2], less than 4.30 with Human alphaherpesvirus 3 [3], 7.82 in the assay on Human alphaherpesvirus 3 [4] and 8.10 in the assay on Human alphaherpesvirus 3 [5]. The pIC50 – broadly, the IC50 on a negative log10 scale, so that one unit is a factor of ten – in the assay on HEL [6] is less than 4.30.
Turning to `CCCCCCCCCc1cc2cn([C@H]3C[C@H](O)[C@@H](CO)O3)c(=O)nc2o1`, the MCC with HEL [1] was greater than 200 µM. Moreover, the pEC50 is less than 3.70 with Human alphaherpesvirus 3 [2], less than 3.70 in the assay with Human alphaherpesvirus 3 [3], 7.70 with Human alphaherpesvirus 3 [4] and 7.70 in the assay on Human alphaherpesvirus 3 [5]. In the assay with HEL [6], this compound showed a pIC50 of less than 3.70.
`CCCCCCCCc1cc2cn([C@H]3C[C@H](O)[C@@H](CO)O3)c(=O)nc2o1`: the MCC in the assay with HEL [1] was greater than 50 µM. Moreover, the pEC50 was less than 4.30 with Human alphaherpesvirus 3 [2], less than 4.30 in the assay on Human alphaherpesvirus 3 [3], 8.10 in the assay on Human alphaherpesvirus 3 [4] and 7.62 in the assay on Human alphaherpesvirus 3 [5]. In the assay on HEL [6], the pIC50 was less than 4.30.
Take `CCCCCCc1cc2cn([C@H]3C[C@H](O)[C@@H](CO)O3)c(=O)nc2o1`: the pEC50 was less than 4.30 in the assay on Human alphaherpesvirus 3 [7], less than 4.30 in the assay with Human alphaherpesvirus 3 [8], 5.89 in the assay on Human alphaherpesvirus 3 [4] and 5.55 in the assay with Human alphaherpesvirus 3 [5]. The MCC in the assay with HEL [1] came to 200 µM. Also, the pIC50 in the assay with HEL [6] was less than 3.70.
`CCCCCCCc1cc2cn([C@H]3C[C@H](O)[C@@H](CO)O3)c(=O)nc2o1` displayed an MCC in the assay with HEL [1] greater than 50 µM. Besides, the pEC50 was less than 4.30 in the assay on Human alphaherpesvirus 3 [2], less than 4.30 in the assay with Human alphaherpesvirus 3 [3], 6.77 in the assay with Human alphaherpesvirus 3 [4] and 6.41 in the assay on Human alphaherpesvirus 3 [5]. Besides, the pIC50 in the assay on HEL [6] is less than 4.30.
As to `CCCCCc1cc2cn([C@H]3C[C@H](O)[C@@H](CO)O3)c(=O)nc2o1`, the pEC50 was less than 4.30 in the assay on Human alphaherpesvirus 3 [7], less than 4.30 with Human alphaherpesvirus 3 [8], 5.52 with Human alphaherpesvirus 3 [4] and 5.34 in the assay on Human alphaherpesvirus 3 [5]. The compound further returned an MCC in the assay with HEL [1] greater than 50 µM. The pIC50 in the assay with HEL [6] is less than 4.30.
In the assay on HEL [1], `CCCCCCCCCCCc1cc2cn([C@H]3C[C@H](O)[C@@H](CO)O3)c(=O)nc2o1` returned an MCC of 200 µM. Besides, the pEC50 was less than 4.30 with Human alphaherpesvirus 3 [2], less than 4.30 with Human alphaherpesvirus 3 [3], 6.30 in the assay on Human alphaherpesvirus 3 [4] and 6.30 in the assay with Human alphaherpesvirus 3 [5]. In the assay on HEL [6], this compound showed a pIC50 of less than 3.70.
In turn, `CCCCCCCCCCCCc1cc2cn([C@H]3C[C@H](O)[C@@H](CO)O3)c(=O)nc2o1` came in with an MCC in the assay with HEL [1] of 50 µM. Moreover, the pEC50 was less than 4.70 in the assay on Human alphaherpesvirus 3 [2], less than 4.30 in the assay with Human alphaherpesvirus 3 [3], 5.89 in the assay on Human alphaherpesvirus 3 [4] and 5.96 with Human alphaherpesvirus 3 [5]. Further, the pIC50 with HEL [6] was less than 3.70.
With `Nc1nc2c(ncn2COCCO)c(=O)[nH]1` [ACYCLOVIR], in the assay on HEL [1], the MCC was greater than 200 µM. In the assay on HEL [6], this compound gave a pIC50 of less than 3.70.
Regarding `O=c1[nH]c(=O)n([C@H]2C[C@H](O)[C@@H](CO)O2)cc1/C=C/Br` [BRIVUDINE], in the assay on HEL [1], the MCC is greater than 150 µM. The pEC50 is less than 3.52 in the assay on Human alphaherpesvirus 3 [2], 3.84 with Human alphaherpesvirus 3 [3], 8.52 with Human alphaherpesvirus 3 [4] and 8.22 in the assay on Human alphaherpesvirus 3 [5]. Further, in the assay with HEL [6], the pIC50 was less than 3.40.
